From publication PMC11382307 (Asian Journal of Pharmaceutical Sciences, 2024)

System: bEnd.3 cells
Experiment: In vitro cellular uptake in bEnd.3 cells
Assay type: in vitro ADME
Settings: for cellular uptake observed by confocal imaging: 10 µM FITC-labelled peptide or free FITC, confocal microscopy
Method in brief: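 bEnd.3 cells were seeded at 5 × 10^4/cm2 for 24 h, untreated or pretreated with poly-lysine (4 kDa, 20 µM, 1 h). They were exposed to 10 µM FITC-peptide or free FITC for 10 min, 30 min or 2 h, washed with cold PBS and fixed in 4 % PFA. Staining was DiD (10 µM, 30 min) or Hoechst, followed by confocal imaging. Flow cytometry was run on trypsinised cells (Ex 488/Em 525 nm). Mean ± SD, n = 3.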

[1] = 10 µM FITC-labelled peptide, 2 h, flow cytometry, n = 3

Row | Compound | cellular uptake observed by confocal imaging (2 h) | adsorption to cell membrane (10 µM FITC-labelled peptide, 10 min, confocal) | cellular uptake relative to HNSS [1] [%] | fluorescence intensity of cellular uptake relative to HNG [1] [fold]
1 | MAPRGFSCLLLLTGEIDLPVKRRAGGR(d)-Dmt-KF-NH2 [HNRS] | weak cellular uptake | adsorbed on the plasma membrane | 13.9 | 1.5
2 | O=C1OC2(c3ccc(O)cc3Oc3cc(O)ccc32)c2ccc(N=C=S)cc21 [free FITC, reference compound] | weak cellular uptake | – | – | –
